According to ChEMBL document CHEMBL4396890, “Synthesis, Biological Evaluation, Structure-Activity Relationship, and Mechanism of Action Studies of Quinoline-Metronidazole Derivatives Against Experimental Visceral Leishmaniasis” (J Med Chem, 2019):
Active and inactive are the calls of the source. The calls are words filed in the database; no cut-off is given here.

Assays:
[1] = tested on: Leishmania donovani; test: Antileishmanial activity against Leishmania donovani MHOM/IN/80/Dd8 amastigotes harboring luciferase reporter gene infected in mouse J774 cells at 50 uM after 48 hrs by Steady-Glo luminescence assay relative to control; format: functional; details: MHOM/IN/80/Dd8, J774, 48 h
Procedure, shortened: (§1)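 Infection of J774 macrophages with L. donovani Dd8 promastigotes at a 1:8 cell:parasite ratio. Compounds were diluted 2-fold in RPMI over 3.125–100 μM final and applied for 48 h. Amastigote inhibition was read by luciferase (RLU) or by Giemsa count of amastigotes per 100 macrophages. IC50 was from dose–response; n = 3 independent experiments done in replicate.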

[2] = Cytotoxicity against mouse J774 cells assessed as cell viability up to 50 uM measured after 48 hrs by MTT assay relative to control; format: cell-based; details: read-out: Activity
Procedure, shortened: (§2)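 Vero cells and J774 macrophages were exposed to 12.5−400 μM compound for 48 h. Viability was read by MTT. CC50 was derived from the curve. Mean ± SD, n = 3 experiments in replicate.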

[3] = Cytotoxicity against African green monkey Vero cells assessed as cell viability up to 100 uM measured after 48 hrs by MTT assay relative to control; format: cell-based; details: chlorocebus sabaeus, read-out: Activity; procedure, shortened: as §2
[4] = tested on: Leishmania donovani; test: Antileishmanial activity against Leishmania donovani MHOM/IN/80/Dd8 amastigotes harboring luciferase reporter gene infected in mouse J774 cells by Giemsa staining-based microscopic assay; format: functional, organism-based; details: TDE = time-dependent effect; procedure, shortened: as §1
[5] = tested on: Leishmania donovani; test: Antileishmanial activity against Leishmania donovani MHOM/IN/80/Dd8 promastigotes harboring luciferase reporter gene at 100 uM after 48 hrs by Steady-Glo luminescence assay; format: functional, organism-based
Procedure, shortened: (§3)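 Luciferase-expressing L. donovani Dd8 promastigotes were grown at 24 °C in M199 with 10% heat-inactivated FBS and G418 20 μg/mL. They were treated at varied concentrations for 24 and 48 h, and inhibition was read as relative luminescence units versus untreated control. IC50 was from dose–response; screening values are mean ± SD of at least three experiments in duplicate.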

[6] = tested on: Leishmania donovani; test: Antileishmanial activity against Leishmania donovani MHOM/IN/80/Dd8 promastigotes harboring luciferase reporter gene by MTT assay; format: functional, organism-based; details: TDE = time-dependent effect
Procedure, shortened: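 Luciferase-expressing L. donovani Dd8 promastigotes were grown at 24 °C in M199 with 10% heat-inactivated FBS and G418 20 μg/mL. They were exposed to a range of concentrations for 48 h, and viability was read by MTT absorbance as percent of untreated control. IC50 was from dose–response; n = 3 independent experiments done in replicate.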

[7] = tested on: Leishmania donovani; test: Antileishmanial activity against Leishmania donovani MHOM/IN/80/Dd8 promastigotes harboring luciferase reporter gene at 25 uM after 48 hrs by Steady-Glo luminescence assay relative to control; format: functional; details: MHOM/IN/80/Dd8, 48 h; procedure, shortened: as §3
[8] = Toxicity in BALB/c mouse infected with Leishmania donovani MHOM/IN/80/Dd8 promastigotes assessed as effect on health at 12.5 to 200 mg/kg, ip administered once daily for 5 days measured up to 7 days post dose; format: organism-based; details: in vivo
Procedure, shortened: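 BALB/c mice (20 ± 2 g) were infected by tail-vein injection of 2 × 10^7 stationary-phase promastigotes. At day 15 they received ip doses in 8% DMSO/PBS for 5 consecutive days and were killed at day 7 post-treatment. Survival, general health and body weight were monitored; 5 mice per group.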

[9] = tested on: Leishmania donovani; test: Antileishmanial activity against Leishmania donovani MHOM/IN/80/Dd8 promastigotes harboring luciferase reporter gene after 48 hrs by Steady-Glo luminescence assay; format: functional, organism-based; details: for IC50: MHOM/IN/80/Dd8, 48 h; procedure, shortened: as §3
[10] = tested on: Leishmania donovani; test: Antileishmanial activity against Leishmania donovani MHOM/IN/80/Dd8 promastigotes harboring luciferase reporter gene at 50 uM after 48 hrs by Steady-Glo luminescence assay relative to control; format: functional; details: MHOM/IN/80/Dd8, 48 h; procedure, shortened: as §3
[11] = tested on: Leishmania donovani; test: Induction of mitochondrial potential loss in Leishmania donovani MHOM/IN/80/Dd8 promastigotes assessed as shift in red to green fluorescence at 50 uM after 6 hrs by JC1 dye-based flow cytometry (reference value: 7.37%); format: functional
Procedure, shortened: (§4)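 Exponential-phase promastigotes were incubated with 50 μM compound for 6−48 h, or 0.1% DMSO vehicle. CCCP (50 μM) served as positive control. After JC-1 staining, the red-to-green fluorescence shift was measured by flow cytometry.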

[12] = tested on: Leishmania donovani; test: Induction of mitochondrial potential loss in Leishmania donovani MHOM/IN/80/Dd8 promastigotes assessed as shift in red to green fluorescence at 50 uM after 48 hrs by JC1 dye-based flow cytometry (reference value: 7.37%); format: functional; procedure, shortened: as §4
[13] = tested on: Leishmania donovani; test: Antileishmanial activity against Leishmania donovani MHOM/IN/80/Dd8 promastigotes infected in BALB/c mouse assessed as reduction in parasite load in liver at 100 mg/kg, ip administered once daily for 5 days measured 7 days post dose by giemsa staining-based assay relative to control; format: functional; design: scale not given: the % may be the effect or the level left
Procedure, shortened: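 Hamster-passaged strain was transformed to promastigotes. Stationary-phase cells (2 × 10^7 in 0.2 mL PBS) were injected into the tail vein of BALB/c mice. From day 15 post-infection, mice received compound ip in 8% DMSO in PBS for 5 consecutive days, 5 mice per group. Mice were killed day 7 post-treatment. Liver and spleen burden was read from Giemsa-stained stamp smears as LDU.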

[14] = tested on: Leishmania donovani; test: Induction of reactive oxygen species generation in Leishmania donovani MHOM/IN/80/Dd8 promastigotes at 50 uM measured after 24 hrs by H2DCFDA probe-based flow cytometry (reference value: 7%); format: functional
[15] = tested on: Leishmania donovani; test: Antileishmanial activity against Leishmania donovani MHOM/IN/80/Dd8 amastigotes harboring luciferase reporter gene infected in mouse J774 cells assessed as stimulation of host immunity by measuring change in TGFbeta level at 50 uM after 48 hrs by ELISA; format: functional, organism-based
Procedure, shortened: (§5)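 Infected J774 macrophages (24 h infection) were treated with 50 μM compound for 48 h. Culture supernatants were assayed by ELISA for TNF-α and IL-12 (Th1) and for TGF-β and IL-10 (Th2), compared with infected untreated cells.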

[16] = tested on: Leishmania donovani; test: Induction of plasma membrane permeabilization in Leishmania donovani MHOM/IN/80/Dd8 promastigotes assessed as increase in fluorescence at MIC measured after 4 hrs by sytox green dye based flow cytometry relative to 0.1 % triton-X 100; format: functional
[17] = Elimination rate constant in BALB/c mouse at 50 mg/kg, po administered via gavage by LC-MS/MS analysis; format: ADME, organism-based; details: in vivo
[18] = tested on: Leishmania donovani; test: Induction of reactive oxygen species generation in Leishmania donovani MHOM/IN/80/Dd8 promastigotes at 50 uM measured after 12 hrs by H2DCFDA probe-based flow cytometry (reference value: 7%); format: functional
[19] = tested on: Leishmania donovani; test: Induction of apoptosis in Leishmania donovani MHOM/IN/80/Dd8 promastigotes assessed as early apoptotic cells at 50 uM measured after 12 hrs by Annexin V-FITC/propidium iodide staining based assay (reference value: 6.91%); format: functional
[20] = tested on: Leishmania donovani; test: Antileishmanial activity against Leishmania donovani MHOM/IN/80/Dd8 amastigotes harboring luciferase reporter gene infected in mouse J774 cells assessed as stimulation of host immunity by measuring change in TNFalpha level at 50 uM after 48 hrs by ELISA; format: functional, organism-based; procedure, shortened: as §5
[21] = tested on: Leishmania donovani; test: Induction of apoptosis in Leishmania donovani MHOM/IN/80/Dd8 promastigotes assessed as early apoptotic cells at 50 uM measured after 24 hrs by Annexin V-FITC/propidium iodide staining based assay (reference value: 6.91%); format: functional

| SMILES | inhibition at 50 µM [1] | viability at 48 h [2] | viability at 48 h [3] | inhibition [4] | inhibition [5] | inhibition [6] | inhibition at 25 µM [7] | Activity [8] | inhibition [9] | IC50 [9] | inhibition at 50 µM [10] | also measured |
| --- | --- | --- | --- | --- | --- | --- | --- | --- | --- | --- | --- | --- |
| Cc1cc(-c2cccc(OCCn3c([N+](=O)[O-])cnc3C)c2)nc2ccccc12 | 93.2 to 96% | > 92% | > 86% | Tde | Active | Tde | 77.8% | Non-Toxic | Dose-dependent effect | 9.54 µM | 94.7% |  |
| Cc1cc(-c2ccc(OCCn3c([N+](=O)[O-])cnc3C)cc2)nc2ccccc12 | 93.8 to 96% | > 92% | > 86% | Tde | Active | Tde | 85.8% | Non-Toxic | Dose-dependent effect | 5.42 µM | 94.4% | Activity [11]: 23.15%; Activity [12]: 68.76%; Activity [13]: 82.5%; Activity [14]: 41.41%; Activity [15]: inactive; Activity [16]: 3.63%; k el [17]: 4.72e-05 s⁻¹; Activity [18]: 31.61%; Activity [19]: 12.89%; Activity [20]: inactive; Activity [21]: 4.04% |
